Active and inactive are the calls of the source. The rule behind the calls is not given here.

One series relates to NCI-H1703. Put plainly: Induction of apoptosis in human NCI-H1703 cells assessed as fold induction of capsase-3/7 activity measured after 24 to 48 hrs in presence of carboplatin by caspase-glo 3/7 assay. The note with it: time 24-48 hrs. In kind it is functional.
Series [1] concerns the target RAC-alpha serine/threonine-protein kinase (Homo sapiens) (UniProt P31749). Put plainly: Inhibition of AKT in human HCC827 cells assessed as reduction in S6 phosphorylation at S240/S244 residues at 5 umol/L measured after 5 hrs in presence of erlotinib by Western blot analysis. The class given is cell-based. The note with it: dose 5.0 µmol/L.
Series [2] can be described thus: Toxicity in human HCC70 cells xenografted CB17/icr SCID mouse at 120 mg/kg, po administered 3 times per week for 3 weeks starting 2 hrs post-lapatinib treatment and measured during compound dosing. The class given is organism-based. As to conditions: in vivo, 504 h. The method, boiled down:
(§1)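 HCC70 cells in 50% Matrigel/PBS injected s.c. into flank of female C.B-17/ICR-scid mice; dosing began after 3 wk, groups randomized at mean tumour 0.2 cm³ (n = 5). Lapatinib 100 mg/kg p.o. in distilled water, 5 d/wk for 3 wk; MK-2206 in 30% Captisol p.o. 3×/wk for 3 wk, given 2 h after lapatinib. Body weight and physical signs monitored throughout.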
(A xenograft is tissue or cells of one species grown in another, often human tumour cells in immunodeficient mice.)

Series [3] deals with NCI-H460. Kind of series: Synergistic antiproliferative activity against human NCI-H460 cells assessed as combination index at ED90 measured after 72 hrs in presence of erlotinib by celltiter-glo assay. The class given is functional.
Series [4] has as its system NCI-H460. Kind of series: Synergistic antiproliferative activity against human NCI-H460 cells assessed as combination index at ED50 measured after 72 hrs in presence of camptothecin by celltiter-glo assay. In kind it is functional. A general note: ATP-based viability assays read luminescence as a measure of living cells.
A further series relates to MDA-MB-468. Put plainly: Synergistic antiproliferative activity against human MDA-MB-468 cells assessed as combination index at ED75 treated 24 hrs prior to lapatinib and measured after 72 hrs by celltiter-glo assay. The class given is functional. The note with it: time 96 hrs.
The target in series [5] is RAC-alpha serine/threonine-protein kinase (Homo sapiens) (UniProt P31749). Kind of series: Inhibition of AKT in human A-431 cells assessed as reduction in PRAS40 phosphorylation at T246 residue at 5 umol/L measured after 5 hrs by Western blot analysis. In kind it is cell-based. The note with it: dose 5.0 µmol/L. The procedure, abridged: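 Cells were lysed in Tris-HCl pH 7.5, 150 mM NaCl, 1% Triton X-100 with protease and phosphatase inhibitors. Lysates were run on SDS-PAGE, transferred to nitrocellulose and probed with phospho-specific antibodies.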
A general note: Immunoblotting shows a protein as a band on a membrane.

The test system of another series is MDA-MB-231. Kind of series: Synergistic antiproliferative activity against human MDA-MB-231 cells assessed as combination index at ED90 measured after 72 hrs in presence of docetaxel by celltiter-glo assay. In kind it is functional. The method, boiled down: (§2)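 Cells grown in RPMI 1640 with 10% heat-inactivated FBS at 37°C, 5% CO₂. Seeded at 2 to 3 × 10³ per well; drugs added 24 h later. […] Viability read as cellular ATP by CellTiter-Glo. CI calculated by Chou–Talalay from median-effect plots at ED50, ED75 and ED90.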

The test system of series [6] is SK-BR-3. Put plainly: Synergistic antiproliferative activity against human SK-BR-3 cells assessed as combination index at ED75 measured after 72 hrs in presence of docetaxel by celltiter-glo assay. The class given is functional.
A further series concerns MCF7. Put plainly: Synergistic antiproliferative activity against human MCF7 cells assessed as combination index at ED75 measured after 72 hrs in presence of docetaxel by celltiter-glo assay. The class given is functional. The procedure, abridged:
as §2

The test system of a further series is ZR-75-1. Kind of series: Synergistic antiproliferative activity against human ZR-75-1 cells assessed as combination index at ED90 measured after 72 hrs in presence of docetaxel by celltiter-glo assay. The class given is functional.
Series [7] can be described thus: Toxicity in human NCI-H292 cells xenografted CD-1 mouse assessed as death at 120 mg/kg, po administered 3 times per week for 2 weeks and measured during compound dosing. The class given is organism-based. As to conditions: in vivo, 336 h. The procedure, abridged:
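NCI-H292 cells in 50% Matrigel/PBS injected s.c. into flank of female CD1-nude mice; dosing began after 2 wk at mean tumour 0.2 cm³, n = 5/group. […] Body weight and signs monitored; treatment ended day 16.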

The test system of series [8] is SK-BR-3. Kind of series: Synergistic antiproliferative activity against human SK-BR-3 cells assessed as combination index at ED90 measured after 96 hrs in presence of lapatinib by celltiter-glo assay. In kind it is functional.
Series [9] concerns the target RAC-alpha serine/threonine-protein kinase (Homo sapiens) (UniProt P31749). Put plainly: Inhibition of AKT phosphorylation at S473 residue in human NCI-H661 cells at 3 umol/L measured after 4 to 24 hrs in presence of carboplatin by MSD assay. The note with it: time 4-24 hrs.
Another series has as its system HCC1954. Put plainly: Synergistic antiproliferative activity against lapatinib pretreated human HCC1954 cells assessed as combination index at ED75 measured after 72 hrs by celltiter-glo assay. The class given is functional.
The next series relates to BT-474. Kind of series: Synergistic antiproliferative activity against docetaxel pretreated human BT-474 cells assessed as combination index at ED50 measured after 72 hrs by celltiter-glo assay. The class given is functional.
Another series relates to SK-OV-3. Put plainly: Synergistic antiproliferative activity against human SK-OV-3 cells assessed as combination index at ED50 measured after 72 hrs in presence of lapatinib by celltiter-glo assay. In kind it is functional.
The subject of a further series is NCI-H23. Put plainly: Synergistic antiproliferative activity against human NCI-H23 cells assessed as combination index at ED75 measured after 72 hrs in presence of erlotinib by celltiter-glo assay. The class given is functional.
For series [10], the system named is NCI-H460. Kind of series: Synergistic antiproliferative activity against human NCI-H460 cells assessed as combination index at ED90 measured after 72 hrs in presence of camptothecin by celltiter-glo assay. The class given is functional.
For series [11], the target named is RAC-alpha serine/threonine-protein kinase (Homo sapiens) (UniProt P31749). Kind of series: Inhibition of AKT phosphorylation at S473 residue in human HCC70 cells at 1 umol/L measured after 3 to 24 hrs in presence of lapatinib by Western blot analysis. The note with it: dose 1.0 µmol/L, time 3-24 hrs. The class given is cell-based. The procedure, abridged:
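HCC70 cells at ~70% confluence were exposed to 10 µmol/L lapatinib, 1 µmol/L MK-2206, or both, for 0, 3, 6, 12 or 24 h. Lysates were prepared in Triton X-100/Tris buffer (pH 7.5) with protease and phosphatase inhibitors. Immunoblots after SDS-PAGE and nitrocellulose transfer were probed for pAkt and pS6.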

In series [12] the test system is NCI-H460. Kind of series: Induction of apoptosis in human NCI-H460 cells assessed as fold induction of capsase-3/7 activity measured after 24 to 48 hrs in presence of gemcitabine by caspase-glo 3/7 assay. The class given is functional. As to conditions: time 24-48 hrs.
A short description of series [13]: Toxicity in human HCC70 cells xenografted CB17/icr SCID mouse assessed as body weight loss at 120 mg/kg, po administered 3 times per week for 3 weeks starting 2 hrs post-lapatinib treatment and measured during compound dosing. In kind it is organism-based. The note with it: in vivo, 504 h. The procedure, abridged:
as §1

A further series concerns A2780. Put plainly: Synergistic antiproliferative activity against human A2780 cells assessed as combination index at ED75 measured after 72 hrs in presence of carboplatin by celltiter-glo assay. In kind it is functional. The method, boiled down:
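Cells were seeded at 2–3 × 10³ per well in RPMI 1640 with 10% FBS. At 24 h, MK-2206 and the partner drug were added simultaneously at constant concentration ratios spanning each agent's IC₅₀, for 72 h. Growth was read as cellular ATP by CellTiter-Glo. CI was taken from median-effect plots of each agent alone and in combination (Chou–Talalay), at ED₅₀, ED₇₅ and ED₉₀.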

Chain of RAC-alpha serine/threonine-protein kinase (Homo sapiens) (P31749 whole entry): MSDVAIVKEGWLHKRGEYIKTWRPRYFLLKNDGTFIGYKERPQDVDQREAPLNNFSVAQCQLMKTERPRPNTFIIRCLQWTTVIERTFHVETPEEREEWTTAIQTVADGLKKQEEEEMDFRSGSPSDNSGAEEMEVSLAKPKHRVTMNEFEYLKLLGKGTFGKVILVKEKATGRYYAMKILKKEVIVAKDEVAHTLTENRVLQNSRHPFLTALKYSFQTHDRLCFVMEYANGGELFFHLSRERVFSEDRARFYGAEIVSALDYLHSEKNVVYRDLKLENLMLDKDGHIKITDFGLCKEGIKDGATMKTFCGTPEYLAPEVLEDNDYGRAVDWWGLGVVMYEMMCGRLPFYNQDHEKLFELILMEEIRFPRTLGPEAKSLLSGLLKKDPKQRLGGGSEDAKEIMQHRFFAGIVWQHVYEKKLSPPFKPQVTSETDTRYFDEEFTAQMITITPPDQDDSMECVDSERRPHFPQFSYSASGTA

On to `Cl.NC1(c2ccc(-c3nc4ccn5c(=O)[nH]nc5c4cc3-c3ccccc3)cc2)CCC1`, for which the “fold change (FC)” value with NCI-H1703 is reported as 1.3; with NCI-H460 [12] it was 1.6. The inhibition entry in series [1], in [5], in series [9] and in [11] was “Active” throughout. For the same molecule, the Activity entry in [2], in series [7] and in series [13] was “Non-Toxic” throughout. Moreover, the CI90 is on record as 0.17 with NCI-H460 [3]; 0.7 with MDA-MB-231; 0.4 in the series with ZR-75-1; 0.18 with SK-BR-3 [8]; 0.63 in the series with NCI-H460 [10]. In addition, the CI50 with NCI-H460 [4] was 0.39; with BT-474 it was 0.8; in the series on SK-OV-3, 0.07. In addition, the CI75 in the series on MDA-MB-468 came to 0.18; in the series on SK-BR-3 [6], 0.7; in the series on MCF7, 0.5; in the series on HCC1954 it was 0.18; in the series with NCI-H23 it was 0.46; in the series on A2780, 0.43.

Source of the values: ChEMBL document CHEMBL5705892, “MK-2206, an allosteric Akt inhibitor, enhances antitumor efficacy by standard chemotherapeutic agents or molecular targeted drugs in vitro and in vivo” (Mol Cancer Ther, 2010).
